Compound activity from PubChem BioAssay.
The list is not random: actives were taken first. Their share in the collection is about 2.2%.
Runt-SMMHC FRET: blocks binding of human RUNX1 Runt domain to CBFb-SMMHC | hit rate 0.74% among 220,000 | AID 1434 | Cerulean-Runt/Venus-CBFb-SMMHC FRET ratio 530/480, 1 h | inhibition, % at 20 µM;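 active means mean inhibition across duplicate retests at 20 µM reaching about 50%, limit read from the data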;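 further: 0% = DMSO wells and 100% = wells with excess untagged CBFb-SMMHC; inhibitors lower the FRET ratio by blocking Runt binding to CBFb-SMMHC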
Target sequence (Q01196 whole entry, looked up, the tested form may be a part): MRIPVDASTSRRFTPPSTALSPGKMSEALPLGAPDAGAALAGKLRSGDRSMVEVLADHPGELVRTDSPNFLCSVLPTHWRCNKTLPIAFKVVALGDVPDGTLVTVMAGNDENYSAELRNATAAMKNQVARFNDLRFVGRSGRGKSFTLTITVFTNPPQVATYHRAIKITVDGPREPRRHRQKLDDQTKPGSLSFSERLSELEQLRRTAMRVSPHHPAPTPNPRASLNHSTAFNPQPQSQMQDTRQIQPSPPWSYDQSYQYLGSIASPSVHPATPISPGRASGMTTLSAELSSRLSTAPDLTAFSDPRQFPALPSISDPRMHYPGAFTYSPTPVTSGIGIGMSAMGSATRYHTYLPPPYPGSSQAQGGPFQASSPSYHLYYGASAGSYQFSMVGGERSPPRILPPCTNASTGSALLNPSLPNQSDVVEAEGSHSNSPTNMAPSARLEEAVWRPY
Target sequence (Q13951 whole entry, looked up, the tested form may be a part): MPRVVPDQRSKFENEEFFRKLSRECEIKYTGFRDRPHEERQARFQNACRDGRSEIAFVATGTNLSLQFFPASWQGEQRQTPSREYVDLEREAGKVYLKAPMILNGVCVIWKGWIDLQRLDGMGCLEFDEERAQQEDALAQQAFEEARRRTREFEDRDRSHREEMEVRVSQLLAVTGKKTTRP
eIF4E-4G inh: eIF4E/eIF4G interaction inhibition in translation initiation | inhibition, % at 21.7 µM | AID 782 | hit rate 0.37% among 220,000 | TR-FRET eIF4E-eIF4GI(517-606) binding, 2 h | P63073+Q04637;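 active means inhibition above about 30%, limit read from the data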;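 further: 0% = full FRET control wells and 100% = background wells lacking eIF4GI fragment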
Hck-Nef inh: human Hck-Nef kinase inhibition. P08631. AID 463187. inhibition, % at 20 µM. hit rate 0.68% among 220,000. Recombinant Hck-YEEI plus Nef, Z-Lyte FRET kinase assay;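 active means Hck-Nef kinase inhibition above about 50%, limit read from the data; inactive means inhibition below that limit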;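 further: 0% = DMSO with Hck plus Nef and 100% = Hck alone without Nef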
PERK inh: human PERK inhibition, primary cell-based screen | CHO PERK-DD fusion, SEAP luminescence translation reporter | Q9NZJ5 | hit rate 0.17% among 220,000 | inhibition, % at 5.6 µM;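 active means inhibition above the mean inhibition of all tested compounds plus 3 SD, set separately per screening campaign, cut at about 2.9% in these data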;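 further: PERK kinase domain activated by AP20187 dimerizer at 100 nM; 0% = DMSO with dimerizer and 100% = rapamycin at 8.4 µM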
Runt-CBFb FRET: Runt domain-CBFb interaction inhibition; Q01196+Q13951; Cerulean-Runt/Venus-CBFb FRET ratio 530/480, 1 h; inhibition, % at 20 µM; hit rate 0.46% among 220,000; AID 1496;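 active means inhibition over about 50% at 20 µM in the single-dose screen, limit read from the data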;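 further: 0% = DMSO wells and 100% = excess unlabeled CBFb competitor control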
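Measured by: fluorescence energy transfer, 422 nm excitation, 530/480 nm emission; Assay system: Cerulean-Runt domain; Medium: Tris pH 7.5 buffer with BSA; Measure: loss of energy transfer signal; Controls: 5 µM unlabeled CBFb as full-inhibition high control; Incubation: protein complex preformed 1 h, compound exposure 1 h, room temperature, dark.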
RanGTP-Imp inh: inhibitors of RanGTP-importin-beta interaction, primary screen, biochemical, FRET, CFP-Ran, YFP-importin-beta, homogeneous | cell-free CFP-Ran/YFP-importin-beta FRET ratio | hit rate 1.1% among 300,000 | inhibition, % (test concentration not listed) | AID 2216;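 active means more than half of the replicate wells show a fall in the fluorescence ratio signal beyond about 16%, limit read from the data, passing the limit was not always enough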;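 further: 0% = DMSO wells and 100% = Ran loaded with GDP instead of GTP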
The depositor's hits bear a star.

How did CCN(CC)c1ccc2c(C)c(CO)c(=O)oc2c1 do in these assays?
Runt-SMMHC FRET: 86*; eIF4E-4G inh: 1; Hck-Nef inh: active; PERK inh: -1; Runt-CBFb FRET: 21; RanGTP-Imp inh: 132*

How did CCCCOC(=O)c1ccc(-c2ccc(/C=N/NC(=S)NCC)o2)cc1 do in these assays?
Runt-SMMHC FRET: 9; eIF4E-4G inh: -6; Hck-Nef inh: 2; PERK inh: 1; Runt-CBFb FRET: 3; RanGTP-Imp inh: 43*

Results for CS(=O)(=O)N1CCN(c2ccc([N+](=O)[O-])c(NCc3ccc(Cl)cc3)c2)CC1 ?
Runt-SMMHC FRET: -60; eIF4E-4G inh: 4; Hck-Nef inh: 98*; PERK inh: 0; Runt-CBFb FRET: -17; RanGTP-Imp inh: -4

What do the screens show for `CC(C)c1nnc(NC(=O)C2CCCN2C(=O)Nc2ccccc2)s1` (stereo not drawn)?
RanGTP-Imp inh: 2

What do the screens show for `COC(=O)c1cnn(C(=O)c2ccccc2Br)c1N`?
Runt-SMMHC FRET: 3; eIF4E-4G inh: -3; Hck-Nef inh: 1; PERK inh: 1; Runt-CBFb FRET: 3; RanGTP-Imp inh: 6

What do the screens show for `C/C(=N/NC(=O)c1cccs1)c1c(C)[nH]n(-c2nc3ccccc3s2)c1=O`?
Runt-SMMHC FRET: 98*; eIF4E-4G inh: -4; Hck-Nef inh: 18; PERK inh: 0; Runt-CBFb FRET: 45; RanGTP-Imp inh: -7

Results for CCOC(=O)c1cc(C#N)c(SCC(=O)c2cc(C#N)c(SC)nc2C)[nH]c1=O ?
Runt-SMMHC FRET: 36; eIF4E-4G inh: -9; Hck-Nef inh: 1; PERK inh: 1; Runt-CBFb FRET: 16; RanGTP-Imp inh: 60*

What do the screens show for `CCSc1nc(N)c2c3c(sc2n1)CN(C)CC3`?
Runt-SMMHC FRET: 18; eIF4E-4G inh: 5; Hck-Nef inh: -5; PERK inh: 1; Runt-CBFb FRET: 2; RanGTP-Imp inh: 5

How did COc1ccccc1N1CCN(C(=O)c2oc3cc(C)cc(C)c3c2C)CC1 do in these assays?
Runt-SMMHC FRET: 2; eIF4E-4G inh: -1; Hck-Nef inh: 7; PERK inh: 0; Runt-CBFb FRET: -7; RanGTP-Imp inh: inconclusive

What do the screens show for `CNc1ccc(Br)cc(C(=O)/C=C/c2cccc(OC)c2OC)c1=O`?
Runt-SMMHC FRET: -19; eIF4E-4G inh: 7; Hck-Nef inh: 0; PERK inh: 0; Runt-CBFb FRET: -1; RanGTP-Imp inh: 3

Results for CCc1cc2c(COC(=O)c3c(C)noc3C)cc(=O)oc2cc1O ?
Runt-SMMHC FRET: 86*; eIF4E-4G inh: 4; Hck-Nef inh: -23; PERK inh: 2; Runt-CBFb FRET: 51*; RanGTP-Imp inh: 18*

Results for CN(C)CCCNc1cc(C(C)(C)C)nc2c(-c3ccc(Cl)cc3)cnn12 ?
Runt-SMMHC FRET: -3; eIF4E-4G inh: 36*; Hck-Nef inh: -9; PERK inh: 1; Runt-CBFb FRET: 0; RanGTP-Imp inh: 2

How did C=CC1=C(C(=O)O)N2C(=O)[C@@H](NC(=O)/C(=N\O)c3csc(N)n3)[C@H]2SC1 (stereo in doubt) do in these assays?
RanGTP-Imp inh: -1

Results for COc1ccc(S(=O)(=O)N2CCCCCC2)cc1N(C)S(=O)(=O)c1ccccc1 ?
Runt-SMMHC FRET: -3; eIF4E-4G inh: -2; Hck-Nef inh: 2; PERK inh: 0; Runt-CBFb FRET: -3; RanGTP-Imp inh: -4

Results for Cc1ccccc1-c1nc(-c2ccc(NC(=O)c3ccc4c(c3)OCO4)cc2)no1 ?
Runt-SMMHC FRET: -1; eIF4E-4G inh: -23; Hck-Nef inh: 14; PERK inh: 0; Runt-CBFb FRET: 3; RanGTP-Imp inh: -2

What do the screens show for `CCOC(=O)c1c(N)n(CC(C)NC(=O)C2CC2)c2nc3ccccc3nc12` (stereo not drawn)?
Runt-SMMHC FRET: 163*; eIF4E-4G inh: -1; Hck-Nef inh: 43; PERK inh: 2; Runt-CBFb FRET: 74*

How did CC1CCCN(C(=O)c2cc3c(=O)n4ccccc4nc3s2)C1 (stereo not drawn) do in these assays?
RanGTP-Imp inh: -1

Results for CC(C)N1CCc2c(sc(NC(=O)CCS(=O)(=O)c3ccccc3)c2C#N)C1 ?
RanGTP-Imp inh: 169*

Results for COc1ccc(-c2c(C#N)c(N)nc3c2CCC3)cc1 ?
Runt-SMMHC FRET: 97*; eIF4E-4G inh: 7; Hck-Nef inh: 10; PERK inh: 0; Runt-CBFb FRET: 45; RanGTP-Imp inh: -6

Results for CCOc1ccc(-n2c(=O)c3c(C)c(C(=O)N(C)C)sc3n(CC(=O)Nc3ccccc3F)c2=O)cc1 ?
Runt-SMMHC FRET: 0; eIF4E-4G inh: 1; Hck-Nef inh: 20; PERK inh: 2; Runt-CBFb FRET: -6; RanGTP-Imp inh: 19*

How did COc1ccc2c(c1OC)C(=O)N(c1nccs1)C2 do in these assays?
Runt-SMMHC FRET: 1; eIF4E-4G inh: -1; Hck-Nef inh: 0; PERK inh: 1; Runt-CBFb FRET: -1; RanGTP-Imp inh: 2

Results for CCOC(=O)c1cccc(NC(=S)NC(=O)c2cccnc2)c1 ?
RanGTP-Imp inh: 1

What do the screens show for `O=c1cc(-c2ccc(Br)cc2)[nH][nH]1`?
Runt-SMMHC FRET: -5; eIF4E-4G inh: -2; Hck-Nef inh: -1; PERK inh: 2.9*; Runt-CBFb FRET: 1; RanGTP-Imp inh: -5

How did COc1ccccc1N(CC(=O)N/N=C/c1c(O)ccc2ccccc12)S(C)(=O)=O do in these assays?
Runt-SMMHC FRET: 53*; eIF4E-4G inh: 1; Hck-Nef inh: 3; PERK inh: 0; Runt-CBFb FRET: 36; RanGTP-Imp inh: 2

Results for CC(=O)c1ccc2c(c1)C1C=CCC1C(c1ccncc1)N2 (stereo not drawn) ?
Runt-SMMHC FRET: -44; eIF4E-4G inh: -9; Hck-Nef inh: -1; PERK inh: 0; Runt-CBFb FRET: -16; RanGTP-Imp inh: -10

What do the screens show for `C/C(=N/NC(=O)C1COc2ccccc2O1)c1ccc(Br)s1` (stereo not drawn)?
Runt-SMMHC FRET: 2; eIF4E-4G inh: 98*; Hck-Nef inh: 23; PERK inh: 1; Runt-CBFb FRET: -1; RanGTP-Imp inh: 0

Results for O=C(N/N=C/c1ccc2c(c1)OCO2)c1ccc(NS(=O)(=O)c2cccs2)cc1 ?
Runt-SMMHC FRET: -1; eIF4E-4G inh: -4; Hck-Nef inh: -7; PERK inh: 0; Runt-CBFb FRET: 1; RanGTP-Imp inh: 2

Results for CCC(=O)NC1=C(Cl)C(=O)C(NC(=O)CC)=C(Cl)C1=O ?
Runt-SMMHC FRET: 95*; eIF4E-4G inh: 8; Hck-Nef inh: 5; PERK inh: -1; Runt-CBFb FRET: 17

Results for CCc1ccc(NC(=O)CNC(=O)[C@@H]2Cc3ccccc3CN2)cc1 ?
RanGTP-Imp inh: -1

What do the screens show for `CCCCC(=O)NC(=S)NNS(=O)(=O)c1ccccc1`?
Runt-SMMHC FRET: 24; eIF4E-4G inh: 4; Hck-Nef inh: 5; PERK inh: 1; Runt-CBFb FRET: 42; RanGTP-Imp inh: 4
